In ChEMBL document CHEMBL4622955, “Phenyltriazole-functionalized sulfamate inhibitors targeting tyrosyl- or isoleucyl-tRNA synthetase” (Bioorg Med Chem, 2020):
Calls of active or inactive are those of the source. No cut-off for these calls is given here.

Legend:
Candida albicans = experiment: Antimicrobial activity against Candida albicans at 64 uM by resazurin dye based assay; format: functional, organism-based
Escherichia coli = experiment: Antimicrobial activity against Escherichia coli at 64 uM by resazurin dye based assay; format: functional, organism-based
[1] = system: Mycobacterium tuberculosis; experiment: Antimicrobial activity against Mycobacterium tuberculosis at 64 uM by resazurin dye based assay; format: functional, organism-based
Procedure, shortened: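 Non-pathogenic Mycobacterium tuberculosis strain, part of a broader antimicrobial panel; compounds tested up to a maximum concentration of 64 μM.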

[2] = biological target: T1, Tyrosine--tRNA ligase (Escherichia coli (strain K12)) (UniProt P0AGJ9); experiment: (§1) Inhibition of Escherichia coli BL21(DE3) TyrRS overexpressed in Escherichia coli Rosetta2(DE3) assessed as reduction in tRNA aminoacylation at 5 uM preincubated with enzyme and substrate for 10 mins prior to ATP addition using 14C-labeled tyrosine and tRNA as substrate by liquid scintillation counting method
T1 sequence (whole entry): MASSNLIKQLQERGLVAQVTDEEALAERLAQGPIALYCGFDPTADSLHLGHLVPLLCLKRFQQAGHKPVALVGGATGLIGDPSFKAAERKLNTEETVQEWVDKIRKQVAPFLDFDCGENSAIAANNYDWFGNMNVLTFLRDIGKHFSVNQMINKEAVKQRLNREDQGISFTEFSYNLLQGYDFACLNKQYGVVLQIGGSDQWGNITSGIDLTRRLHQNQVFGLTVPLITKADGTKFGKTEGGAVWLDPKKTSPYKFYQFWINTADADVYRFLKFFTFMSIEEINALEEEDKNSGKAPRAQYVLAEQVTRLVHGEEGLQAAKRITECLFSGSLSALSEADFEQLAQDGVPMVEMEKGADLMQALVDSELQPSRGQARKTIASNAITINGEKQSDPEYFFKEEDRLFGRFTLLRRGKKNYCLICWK
Procedure, shortened: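 TyrRS counterpart of the radiolabeled aminoacylation assay, with test compounds at 5 μM.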

Staphylococcus aureus = experiment: Antimicrobial activity against Staphylococcus aureus at 64 uM by resazurin dye based assay; format: functional, organism-based
[3] = biological target: Isoleucine--tRNA ligase (Escherichia coli K-12) (UniProt P00956); experiment: as §1, with “ileRS” for “TyrRS”, “1” for “5”, “isoleucine” for “tyrosine”
Procedure, shortened: (§2)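 Radiolabeled aminoacylation with 10 nM IleRS, 25 μM 14C-isoleucine, 500 μM ATP and total E. coli tRNA at 2 mg/mL final. Activity normalized to enzyme without inhibitor. Triplicate measurements.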

[4] = biological target: Isoleucine--tRNA ligase (Escherichia coli K-12) (UniProt P00956); experiment: as §1, with “ileRS” for “TyrRS”, “0.5” for “5”, “isoleucine” for “tyrosine”; procedure, shortened: as §2
Isoleucine--tRNA ligase = Isoleucine--tRNA ligase (Escherichia coli K-12, UniProt P00956); experiment: as §1, with “ileRS” for “TyrRS”, “aminoacylation” for “aminoacylation at 5 uM”, “isoleucine” for “tyrosine”; conditions: read-out: Ki(app); procedure, shortened: as §2
Isoleucine--tRNA ligase, sequence (P00956 whole entry): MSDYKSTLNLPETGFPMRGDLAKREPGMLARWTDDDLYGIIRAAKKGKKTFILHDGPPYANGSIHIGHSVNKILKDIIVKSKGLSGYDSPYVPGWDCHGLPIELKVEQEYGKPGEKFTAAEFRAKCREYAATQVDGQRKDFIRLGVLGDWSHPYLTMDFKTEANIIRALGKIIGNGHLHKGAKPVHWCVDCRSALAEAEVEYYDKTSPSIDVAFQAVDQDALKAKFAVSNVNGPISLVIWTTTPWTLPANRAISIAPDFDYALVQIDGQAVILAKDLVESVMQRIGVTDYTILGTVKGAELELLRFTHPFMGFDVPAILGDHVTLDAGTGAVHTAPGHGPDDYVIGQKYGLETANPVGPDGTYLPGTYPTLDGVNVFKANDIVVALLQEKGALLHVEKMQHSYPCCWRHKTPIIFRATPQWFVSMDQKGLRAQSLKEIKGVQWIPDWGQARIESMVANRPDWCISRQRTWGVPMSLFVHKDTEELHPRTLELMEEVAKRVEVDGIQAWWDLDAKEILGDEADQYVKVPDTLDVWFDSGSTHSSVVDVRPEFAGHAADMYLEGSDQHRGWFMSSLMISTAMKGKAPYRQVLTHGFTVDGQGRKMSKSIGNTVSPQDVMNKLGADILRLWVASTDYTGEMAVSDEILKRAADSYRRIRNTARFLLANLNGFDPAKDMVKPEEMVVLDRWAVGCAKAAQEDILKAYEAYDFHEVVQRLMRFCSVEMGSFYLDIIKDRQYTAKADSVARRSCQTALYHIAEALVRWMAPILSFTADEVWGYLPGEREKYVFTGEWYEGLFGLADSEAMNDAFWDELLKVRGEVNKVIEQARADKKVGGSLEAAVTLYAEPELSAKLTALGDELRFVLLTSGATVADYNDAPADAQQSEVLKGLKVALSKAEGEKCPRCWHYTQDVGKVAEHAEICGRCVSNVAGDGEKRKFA

Isoleucine--tRNA ligase (Escherichia coli K-12), sequence (P00956 whole entry): as above

N[C@@H](Cc1ccc(O)cc1)C(=O)NS(=O)(=O)OC[C@H]1OC[C@@H](CCn2nnc(-c3ccccc3)n2)[C@H](O)[C@@H]1O
Activity (Candida albicans): inactive | Activity (Escherichia coli): inactive | Activity [1]: inactive | inhibition [2]: inactive | Activity (Staphylococcus aureus): inactive

CC[C@H](C)[C@H](N)C(=O)NS(=O)(=O)OC[C@H]1OC[C@@H](OCCn2cc(-c3ccccc3)nn2)[C@H](O)[C@@H]1O
inhibition [3]: Active | inhibition [4]: Active | Ki (Isoleucine--tRNA ligase): 114 nM | Activity (Candida albicans): inactive | Activity (Escherichia coli): inactive | Activity [1]: inactive | Activity (Staphylococcus aureus): inactive

CC[C@H](C)[C@H](N)C(=O)NS(=O)(=O)OC[C@H]1OC[C@@H](CCn2cc(-c3ccccc3)nn2)[C@H](O)[C@@H]1O
inhibition [3]: Active | Activity (Candida albicans): inactive | Activity (Escherichia coli): inactive | Activity [1]: inactive | Activity (Staphylococcus aureus): inactive

CC[C@H](C)[C@H](N)C(=O)NS(=O)(=O)OC[C@H]1OC[C@@H](CCCn2cc(-c3ccccc3)nn2)[C@H](O)[C@@H]1O
inhibition [3]: Active | inhibition [4]: Active | Ki (Isoleucine--tRNA ligase): 88 nM | Activity (Candida albicans): inactive | Activity (Escherichia coli): inactive | Activity [1]: inactive | Activity (Staphylococcus aureus): inactive

N[C@@H](Cc1ccc(O)cc1)C(=O)NS(=O)(=O)OC[C@H]1OC[C@@H](OCCn2cc(-c3ccccc3)nn2)[C@H](O)[C@@H]1O
Activity (Candida albicans): inactive | Activity (Escherichia coli): inactive | Activity [1]: inactive | inhibition [2]: inactive | Activity (Staphylococcus aureus): inactive

CC[C@H](C)[C@H](N)C(=O)NS(=O)(=O)OC[C@H]1OC[C@@H](CCn2nnc(-c3ccccc3)n2)[C@H](O)[C@@H]1O
inhibition [3]: Active | Activity (Candida albicans): inactive | Activity (Escherichia coli): inactive | Activity [1]: inactive | Activity (Staphylococcus aureus): inactive

N[C@@H](Cc1ccc(O)cc1)C(=O)NS(=O)(=O)OC[C@H]1OC[C@@H](CCn2cc(-c3ccccc3)nn2)[C@H](O)[C@@H]1O
Activity (Candida albicans): inactive | Activity (Escherichia coli): inactive | Activity [1]: inactive | inhibition [2]: inactive | Activity (Staphylococcus aureus): inactive
